Data reported in ChEMBL document CHEMBL3526038, “The role of a basolateral transporter in rosuvastatin transport and its interplay with apical breast cancer resistance protein in polarized cell monolayer systems” (Drug Metab Dispos, 2012).

Tests used:
BCRP [1] = assay: Apparent permeability from basolateral to apical side of MDCK cells overexpressing BCRP at 2 uM after 60 to 120 mins; format: ADME, cell-based, Canis lupus familiaris; conditions: dog
Method in brief: (§1)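 Monolayers on collagen-coated polycarbonate Transwells (0.4 μm pores), seeded at 60,000 cells/cm². Caco-2 were used at 21-28 days (TEER > 450 Ω·cm²); BCRP-MDCK at 7-11 days (TEER > 1200 Ω·cm²), stably expressing human ABCG2 R482 under neomycin selection. Rosuvastatin 2 μM in HBSSg pH 7.4 was dosed apically or basolaterally at 37°C. Samples were taken at 60 and 120 min for LC-MS/MS. Papp was determined; ER = Papp B-to-A / Papp A-to-B; triplicate.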

BCRP [2] = assay: Apparent permeability from apical to basolateral side of MDCK cells overexpressing BCRP at 2 uM after 60 to 120 mins; format: ADME, cell-based, Canis lupus familiaris; conditions: dog; method in brief: as §1
[3] = Apparent permeability from basolateral to apical side of MDCK cells at 2 uM after 60 to 120 mins; format: ADME, cell-based, Canis lupus familiaris; conditions: dog; method in brief: as §1
BCRP [4] = assay: Efflux ratio of apparent permeability from basolateral to apical over apical to basolateral side of MDCK cells overexpressing BCRP at 2 uM after 60 to 120 mins; format: ADME, cell-based, Canis lupus familiaris; conditions: dog; method in brief: as §1
[5] = Apparent permeability from apical to basolateral side of human Caco2 cells at 2 uM after 60 to 120 mins; format: ADME, cell-based; conditions: Caco-2; method in brief: as §1
[6] = Efflux ratio of apparent permeability from basolateral to apical over apical to basolateral side of human Caco2 cells at 2 uM after 60 to 120 mins; format: ADME, cell-based; conditions: Caco-2; method in brief: as §1
[7] = Apparent permeability from apical to basolateral side of MDCK cells at 2 uM after 60 to 120 mins; format: ADME, cell-based, Canis lupus familiaris; conditions: dog; method in brief: as §1
[8] = Efflux ratio of apparent permeability from basolateral to apical over apical to basolateral side of MDCK cells at 2 uM after 60 to 120 mins; format: ADME, cell-based, Canis lupus familiaris; conditions: dog; method in brief: as §1
[9] = Apparent permeability from basolateral to apical side of human Caco2 cells at 2 uM after 60 to 120 mins; format: ADME, cell-based; conditions: Caco-2; method in brief: as §1
[10] = Activity at OSTalpha/OSTbeta in human Caco2 cells assessed as drug transport from basolateral to apical side at 2 uM in presence of estrone 3-sulfate relative to control; format: ADME, cell-based; conditions: caco-2, 2 µM
[11] = Activity at OSTalpha/OSTbeta in human Caco2 cells assessed as drug transport from basolateral to apical side at 2 uM in presence of taurolithocholate relative to control; format: ADME, cell-based; conditions: caco-2, 2 µM
[12] = Oral bioavailability in human at 40 mg; format: ADME, organism-based; conditions: in vivo
[13] = Activity at OSTalpha/OSTbeta in human Caco2 cells assessed as drug transport from apical to basolateral side at 50 uM in presence of 10 uM taurolithocholate relative to control; format: ADME, cell-based; conditions: caco-2, 50 µM
Method in brief: (§2)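 Caco-2 monolayers (21-28 days, TEER > 450 Ω·cm²). Rosuvastatin 50 μM was dosed apically with 10 μM atenolol as a low-permeability marker, in HBSSg/MES at pH 5.5. Basolateral buffer was HBSSg/HEPES pH 7.4, with or without tauroolithocholate (10, 50 or 100 μM). Incubated at 37°C. Basolateral samples were taken at 15, 30 and 60 min and measured by LC-MS/MS. Efflux was normalised to BCA protein and expressed as % control; triplicate.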

[14] = Partition coefficient, pKa of the compound; format: physicochemical; conditions: octanol/water
[15] = Activity at OSTalpha/OSTbeta in human Caco2 cells assessed as drug transport from basolateral to apical side at 2 uM in presence of bromosulfophthalein relative to control; format: ADME, cell-based; conditions: caco-2, 2 µM
[16] = Activity at OSTalpha/OSTbeta in human Caco2 cells assessed as drug transport from basolateral to apical side at 2 uM in presence of indomethacin relative to control; format: ADME, cell-based; conditions: caco-2, 2 µM
[17] = Activity at OSTalpha/OSTbeta in human Caco2 cells assessed as drug transport from apical to basolateral side at 50 uM in presence of 100 uM taurolithocholate relative to control; format: ADME, cell-based; conditions: caco-2, 50 µM; method in brief: as §2
[18] = Activity at OSTalpha/OSTbeta in human Caco2 cells assessed as drug transport from basolateral to apical side at 2 uM in presence of probenecid relative to control; format: ADME, cell-based; conditions: caco-2, 2 µM
Homo sapiens = assay: Total clearance in human at 40 mg, po; format: ADME, organism-based; conditions: in vivo
[19] = Cmax in healthy human at 20 mg, po; conditions: in vivo
[20] = Activity at OSTalpha/OSTbeta in human Caco2 cells assessed as drug transport from basolateral to apical side at 2 uM in presence of spironolactone relative to control; format: ADME, cell-based; conditions: caco-2, 2 µM
[21] = Activity at OSTalpha/OSTbeta in human Caco2 cells assessed as drug transport from basolateral to apical side at 2 uM in presence of chenodoxycholate relative to control; format: ADME, cell-based; conditions: caco-2, 2 µM
[22] = Activity at OSTalpha/OSTbeta in human Caco2 cells assessed as drug transport from basolateral to apical side at 2 uM in presence of dehydroepiandrosterone sulfate relative to control; format: ADME, cell-based; conditions: caco-2, 2 µM
[23] = Cellular uptake in human Caco2 cells after 30 mins by Michaelis-Menten equation analysis; format: ADME, cell-based, Caco-2
Method in brief: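 Caco-2 monolayers (21-28 days). Rosuvastatin at various concentrations was dosed basolaterally in HBSSg pH 7.4 and incubated 30 min at 37°C. Apical samples and ice-cold-washed, acetonitrile-lysed cells were analysed by LC-MS/MS. Total uptake was fitted by nonlinear regression to saturable plus nonsaturable components to give Km; mean ± S.D., n = 3.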

[24] = Activity at OSTalpha/OSTbeta in human Caco2 cells assessed as drug transport from basolateral to apical side at 2 uM in presence of digoxin relative to control; format: ADME, cell-based; conditions: caco-2, 2 µM
[25] = Activity at OSTalpha/OSTbeta in human Caco2 cells assessed as drug transport from basolateral to apical side at 2 uM in presence of rifamycin relative to control; format: ADME, cell-based; conditions: caco-2, 2 µM
[26] = Activity at OSTalpha/OSTbeta in human Caco2 cells assessed as drug transport from basolateral to apical side at 2 uM in presence of lithocholate acid relative to control; format: ADME, cell-based; conditions: caco-2, 2 µM
[27] = Activity at OSTalpha/OSTbeta in human Caco2 cells assessed as drug transport from basolateral to apical side at 2 uM in presence of taurocholate relative to control; format: ADME, cell-based; conditions: caco-2, 2 µM
[28] = Activity at OSTalpha/OSTbeta in human Caco2 cells assessed as drug transport from apical to basolateral side at 50 uM in presence of 50 uM taurolithocholate relative to control; format: ADME, cell-based; conditions: caco-2, 50 µM; method in brief: as §2

SMILES: COc1cc2nc(N3CCN(C(=O)c4ccco4)CC3)nc(N)c2cc1OC [PRAZOSIN]
- Papp B→A at 2 µM (BCRP [1]): 45.1 ×10⁻⁶ cm/s
- Papp A→B at 2 µM (BCRP [2]): 1.31 ×10⁻⁶ cm/s
- Papp B→A at 2 µM [3]: 13.6 ×10⁻⁶ cm/s
- efflux ratio at 2 µM (BCRP [4]): 34.5
- Papp A→B at 2 µM [5]: 3.92 ×10⁻⁶ cm/s
- efflux ratio at 2 µM [6]: 10.5
- Papp A→B at 2 µM [7]: 4.32 ×10⁻⁶ cm/s
- efflux ratio at 2 µM [8]: 3.1
- Papp B→A at 2 µM [9]: 41.1 ×10⁻⁶ cm/s

SMILES: CC(C)c1nc(N(C)S(C)(=O)=O)nc(-c2ccc(F)cc2)c1/C=C/[C@@H](O)C[C@@H](O)CC(=O)[O-].CC(C)c1nc(N(C)S(C)(=O)=O)nc(-c2ccc(F)cc2)c1/C=C/[C@@H](O)C[C@@H](O)CC(=O)[O-].[Ca+2] [ROSUVASTATIN CALCIUM]
- Papp B→A at 2 µM (BCRP [1]): 1.63 ×10⁻⁶ cm/s
- Drug transport [10]: 28.7%
- Drug transport [11]: 30.1%
- bioavailability [12]: 20%
- Papp A→B at 2 µM (BCRP [2]): 0.28 ×10⁻⁶ cm/s
- Drug transport [13]: 338%
- pKa [14]: 4.2
- Papp B→A at 2 µM [3]: 0.49 ×10⁻⁶ cm/s
- Drug transport [15]: 23.5%
- Drug transport [16]: 32.7%
- Drug transport [17]: 359%
- Drug transport [18]: 73.8%
- efflux ratio at 2 µM (BCRP [4]): 5.8
- CL (Homo sapiens): 70%
- Papp A→B at 2 µM [5]: 0.25 ×10⁻⁶ cm/s
- efflux ratio at 2 µM [6]: 83.2
- Cmax [19]: 6 nM
- Drug transport [20]: 35.1%
- Papp A→B at 2 µM [7]: 0.43 ×10⁻⁶ cm/s
- Drug transport [21]: 27.9%
- efflux ratio at 2 µM [8]: 1.1
- Drug transport [22]: 38.1%
- Kd ([23]; caco-2): 0.9985 µL/min/mg
- Km at 0.5 h ([23]; human, Caco-2 cells): 4.21 µM
- Jmax ([23]; human, caco-2, 0.5 h): 24.64 pmol/min/mg
- Drug transport [24]: 43.9%
- Drug transport [25]: 21.4%
- Papp B→A at 2 µM [9]: 20.7 ×10⁻⁶ cm/s
- Drug transport [26]: 42.6%
- Drug transport [27]: 29.1%
- Drug transport [28]: 436%
